Data published in ChEMBL document CHEMBL1147206, “Synthetic cinnamylphenol derivatives as cancer chemopreventive agents” (2007).

How the values were obtained:
Raji [1] = assay: Survival of Raji cells at 3.2 nmol by trypan blue staining method; assay type: functional, Homo sapiens
Summary of the method: (§1)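 Raji cells (EBV genome-carrying, non-producer) grown to 10⁶ cells/mL, centrifuged, resuspended in RPMI 1640 with 10% FCS, 4 mM n-butyric acid and 32 pmol TPA (20 ng/mL), plus test compound in DMSO (32, 16, 3.2 or 0.32 nmol; 1000–10 mol ratio/TPA). Incubated 37 °C, 48 h; viability counted by hemocytometer with Trypan Blue; ≥60% survival required.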

Raji [2] = assay: Survival of Raji cells at 32 nmol by trypan blue staining method; assay type: functional, Homo sapiens; summary of the method: as §1
Human gammaherpesvirus 4 [3] = assay: TPA-induced EBV early antigen activation in Raji cells at 32 nmol relative to control
Raji [4] = assay: Survival of Raji cells at 0.32 nmol by trypan blue staining method; assay type: functional, Homo sapiens; summary of the method: as §1
Human gammaherpesvirus 4 [5] = assay: TPA-induced EBV early antigen activation in Raji cells at 3.2 nmol relative to control
Raji [6] = assay: Survival of Raji cells at 16 nmol by trypan blue staining method; assay type: functional, Homo sapiens; summary of the method: as §1
Human gammaherpesvirus 4 [7] = assay: TPA-induced EBV early antigen activation in Raji cells at 0.32 nmol relative to control
Human gammaherpesvirus 4 [8] = assay: TPA-induced EBV early antigen activation in Raji cells at 16 nmol relative to control
Mus musculus [9] = species: Mus musculus; assay: Inhibition of TPA-induced skin tumor in SENCAR mouse assessed as reduction of skin papilloma at 85 nmol after 20 weeks; assay type: functional; set-up: scale not given: the % may be the effect or the level left
Mus musculus [10] = species: Mus musculus; assay: Inhibition of TPA-induced skin tumor in SENCAR mouse assessed as reduction of skin papilloma at 85 nmol after 10 weeks; assay type: functional; set-up: scale not given: the % may be the effect or the level left

Structure (SMILES) | Survival (Raji [1]) [%] | Survival (Raji [2]) [%] | EBV-EA activation (Human gammaherpesvirus 4 [3]) [%] | Survival (Raji [4]) [%] | EBV-EA activation (Human gammaherpesvirus 4 [5]) [%] | Survival (Raji [6]) [%] | EBV-EA activation (Human gammaherpesvirus 4 [7]) [%] | EBV-EA activation (Human gammaherpesvirus 4 [8]) [%] | Activity (Mus musculus [9]) [%] | Activity (Mus musculus [10]) [%]
COc1cc(/C=C/Cc2ccc(O)c(O)c2OC)ccc1OC(C)=O | >80 | 60 | 9.4 | >80 | 74 | >80 | 100 | 36.1 |  | 
COc1ccc(C/C=C/c2ccccc2)c(OC)c1O | >80 | 60 | 14.1 | >80 | 76.9 | >80 | 100 | 41.2 |  | 
COc1cc(/C=C/Cc2ccc(O)c(O)c2OC)ccc1O | >80 | 60 | 7.5 | >80 | 70.2 | >80 | 95.7 | 43.7 |  | 
COc1cc(/C=C/Cc2ccc(OC)c(OCC=C(C)C)c2O)ccc1O | >80 | 70 | 0 | >80 | 64.2 | >80 | 87.1 | 28.3 |  | 
COc1cc(/C=C/Cc2ccc(OC)c(O)c2OCC=C(C)C)ccc1O | >80 | 70 | 0 | >80 | 63.2 | >80 | 88.1 | 27.8 |  | 
COc1ccc(C/C=C/c2ccccc2)c(O)c1 | >80 | 60 | 20.7 | >80 | 73.7 | >80 | 100 | 45.1 |  | 
COc1c(C/C=C/c2ccccc2)ccc(O)c1C/C=C/c1ccccc1 | >80 | 60 | 12.8 | >80 | 68.2 | >80 | 100 | 41.5 |  | 
COc1cc(O)ccc1C/C=C/c1ccccc1 | >80 | 60 | 18.1 | >80 | 73.2 | >80 | 100 | 44.7 |  | 
COc1ccc(C/C=C/c2ccccc2)c(O)c1O | >80 | 60 | 10.8 | >80 | 71.5 | >80 | 100 | 42.5 |  | 
COc1ccc(C/C=C/c2ccccc2)c(O)c1OC | >80 | 60 | 13.3 | >80 | 76.2 | >80 | 100 | 45.5 |  | 
COc1c(C/C=C/c2ccccc2)cc(C/C=C/c2ccccc2)c(O)c1OC | >80 | 60 | 15.9 | >80 | 75.6 | >80 | 100 | 46.4 |  | 
COc1c(C/C=C/c2ccccc2)cc(C/C=C/c2ccccc2)c(OC)c1OC | >80 | 60 | 12.6 | >80 | 75.2 | >80 | 100 | 39.8 |  | 
COc1c(C/C=C/c2ccccc2)ccc(OCC=C(C)C)c1OC | >80 | 70 | 0 | >80 | 68.2 | >80 | 91.5 | 29.8 |  | 
COc1cc(/C=C/Cc2ccc(OC)c(O)c2O)ccc1O | >80 | 60 | 8.7 | >80 | 73.2 | >80 | 95.7 | 45.5 |  | 
COc1cc(/C=C/Cc2ccc(OC)c(OCC=C(C)C)c2OCC=C(C)C)ccc1OCC=C(C)C | >80 | 70 | 0 | >80 | 61.5 | >80 | 83.3 | 23.6 |  | 
COc1cc(/C=C/Cc2ccc(OC)c(O)c2O)ccc1OC(C)=O | >80 | 60 | 10 | >80 | 74.6 | >80 | 100 | 37.6 |  | 
COc1cccc(O)c1C/C=C/c1ccccc1 | >80 | 60 | 18.3 | >80 | 70.5 | >80 | 100 | 43.7 |  | 
COc1ccc(C/C=C/c2ccccc2)c(OCC=C(C)C)c1 | >80 | 70 | 0 | >80 | 67.8 | >80 | 91.7 | 29.9 |  | 
COc1cccc(OCC=C(C)C)c1C/C=C/c1ccccc1 | >80 | 70 | 0 | >80 | 68.9 | >80 | 92.7 | 30.8 |  | 
COc1cc(OCC=C(C)C)ccc1C/C=C/c1ccccc1 | >80 | 70 | 0 | >80 | 65.2 | >80 | 87.6 | 29.3 |  | 
COc1ccc(C/C=C/c2ccccc2)c(O)c1OCC=C(C)C | >80 | 70 | 0 | >80 | 65.6 | >80 | 90.8 | 30.6 |  | 
COc1cc(/C=C/Cc2ccc(OC)c(OCC=C(C)C)c2O)ccc1OCC=C(C)C | >80 | 70 | 0 | >80 | 68.6 | >80 | 89.1 | 27.5 | 53 | 87
COc1ccc(C/C=C/c2ccccc2)c(OCC=C(C)C)c1O | >80 | 70 | 0 | >80 | 64.5 | >80 | 90.6 | 27.6 |  | 
COc1c(C/C=C/c2ccccc2)ccc(OCC=C(C)C)c1OCC=C(C)C | >80 | 70 | 0 | >80 | 64.5 | >80 | 88.9 | 22.6 | 30 | 
COc1c(O)ccc(C/C=C/c2ccccc2)c1OC | >80 | 60 | 12.5 | >80 | 74 | >80 | 100 | 44.3 |  | 
COc1ccc(C/C=C/c2ccccc2)c(OC)c1OC | >80 | 60 | 14.2 | >80 | 76.6 | >80 | 100 | 41.5 |  | 
COc1ccc(C/C=C/c2ccccc2)c(OCC=C(C)C)c1OCC=C(C)C | >80 | 70 | 0 | >80 | 62.2 | >80 | 88.6 | 24.6 |  | 
COc1cc(/C=C/C(=O)CC(=O)/C=C/c2ccc(O)c(OC)c2)ccc1O [CURCUMIN] | >80 | 60 | 0 | >80 | 81.7 | >80 | 100 | 22.8 |  | 
COc1c(C/C=C/c2ccccc2)ccc(O)c1O [HYDROXYOBUSTYRENE] | >80 | 60 | 10.2 | >80 | 71 | >80 | 100 | 41.3 |  | 
